pEC50: −log10 of the molar value. The source made the active and inactive calls. No cut-off for these calls is given here.
Columns and labels:
Hepatitis C virus [1] = experiment: Antiviral activity against HCV infected in human Ava5 cells assessed as reduction in HCV RNA level after 3 days by qRT-PCR analysis; format: functional, organism-based, Hepacivirus hominis; conditions: for pEC50: Ava5, 72 h
In short: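 Ava5 cells (Huh7 harbouring HCV subgenomic replicon) exposed to compounds at 0.5–150 µM for 3 days. Total cellular RNA quantified by RT-qPCR with HCV-specific primers, normalised to GAPDH mRNA. EC50 is the concentration lowering HCV RNA by 50% versus 0.1% DMSO mock, from non-linear regression. Means of triplicate experiments.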

[2] = Selectivity index, ratio of CC50 for human Ava5 cells to IC50 for HCV replication; format: functional
In short: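 CC50 from MTS viability in Ava5 cells, run in parallel with replicon treatment (0.5–150 µM, 3 days, versus 0.1% DMSO mock). EC50 is 50% reduction in HCV RNA by RT-qPCR. Index calculated as CC50/EC50.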

Hepacivirus hominis = experiment: Inhibition of HCV NS5B polymerase activity by luciferase reporter gene assay
[3] = test system: Internal ribosome entry site (IRES); experiment: Inhibition of HCV IRES-mediated translation by secretory alkaline phosphatase reporter gene assay; format: nucleic-acid assay; conditions: Hepacivirus hominis
Huh-7 = experiment: Inhibition of HCV NS3/4A protease expressed in human Huh7 cells coexpressing EGFP at 15 uM after 3 days by secretory alkaline phosphatase reporter gene assay; format: cell-based; conditions: Hepacivirus hominis
In short: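 Huh-7 cells transfected 6 h with 0.5 µg pEG(Δ4AB)SEAP-NS3/4A reporter plasmid, then treated with compound at 5, 10, 12.5 and 15 µM. Controls: 10 nM BILN 2061 (positive) and 0.1% DMSO (mock). SEAP activity in culture medium read after 3 days, expressed as % reduction versus mock. Triplicates, mean ± SD.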

Hepatitis C virus [4] = experiment: Antiviral activity against HCV infected in human Ava5 cells assessed as inhibition of NS5B protein expression after 4 days by Western blot analysis; format: functional, organism-based; conditions: Hepacivirus hominis
In short: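 Ava5 cells (Huh7 carrying HCV subgenomic replicon) incubated 4 days with compound at 2.5–15 µM; 0.1% DMSO as mock. Cell lysates analysed by western blot with anti-NS5B antibody, GAPDH as loading control.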

Hepatitis C virus [5] = experiment: Antiviral activity against HCV infected in human Ava5 cells assessed as reduction in HCV RNA level at 15 uM after 3 days by qRT-PCR analysis relative to control; format: functional, Hepacivirus hominis; design: scale not given: the % may be the effect or the level left
In short: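 HCV replicon Ava5 cells treated 3 days at 2.5–15 µM. HCV RNA measured by RT-qPCR, normalised to GAPDH mRNA, relative to 0.1% DMSO mock. Triplicate experiments, mean ± SD.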

Structure (SMILES)	pEC50 (Hepatitis C virus [1])	Ratio CC50/EC50 [2]	further results
O=[N+]([O-])c1cccc(Nc2ccc3ccccc3n2)c1	5.15	10	Activity (Hepatitis C virus [1]; Hepacivirus hominis): Dose-dependent effect; inhibition (Hepacivirus hominis): inactive; inhibition [3]: inactive; inhibition (Huh-7): 40%; inhibition (Hepatitis C virus [4]): Dose-dependent effect; Activity (Hepatitis C virus [5]): 80%
CCOC(=O)c1ccc(Nc2ccc3ccccc3n2)cc1	4.30	2.9	–
N#Cc1ccc(Nc2ccc3ccccc3n2)cc1	4.84	3.5	–
COc1cc(Nc2ccc3ccccc3n2)cc(OC)c1	4.48	1	–
O=[N+]([O-])c1ccc(Nc2ccc3ccccc3n2)cc1	4.70	2.4	–
COc1cc(Nc2ccc3ccccc3n2)cc(OC)c1OC	4.60	3	–
O=[N+]([O-])c1cc(Nc2ccc3ccccc3n2)ccc1O	4.66	3.8	–
c1ccc(COc2cccc(Nc3ccc4ccccc4n3)c2)cc1	4.82	3.1	–

Second part, led by results:

pEC50 (Hepatitis C virus [1])	Structure (SMILES)	Ratio CC50/EC50 [2]	further results
4.22	Brc1ccccc1Nc1ccc2ccccc2n1	1	–
4.37	COc1ccc(Nc2ccc3ccccc3n2)cc1	1	–
4.28	Clc1ccc(Nc2ccc3ccccc3n2)cc1	1.1	–
4.35	Clc1cc(Br)ccc1Nc1ccc2ccccc2n1	1	–
4.64	c1ccc(Nc2ccc3ccccc3n2)cc1	1.96	–
4.37	Cc1ccc(Nc2ccc3ccccc3n2)cc1	1	–
4.46	Cc1ccc(Nc2ccc3ccccc3n2)c(C)c1	1	–
4.40	Cc1cccc(C)c1Nc1ccc2ccccc2n1	1	–
4.90	Cc1cc(Cl)ccc1Nc1ccc2ccccc2n1	3.4	–
4.51	Cc1cc(C)cc(Nc2ccc3ccccc3n2)c1	1	–
